From PubChem BioAssay
Hits are enriched below; roughly 2% of the tested compounds scored in any of these assays.
CDK5 inh = blocks human CDK5/p35 kinase activity | inhibition, % at 10 µM | Q00535+Q15078 | Recombinant CDK5/p35, ADP-Glo luminescence, 60 min | 330,000 compounds, 0.01% hits | AID 488839;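 active = highest replicate inhibition of at least 50% and at least 75% of replicates reaching 50%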;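 note: plate controls were DMSO neutral control for no effect and GW8510 at 10 µM for full effect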
CAL PDZ FP-1 = inhibitors of human CAL PDZ peptide binding | Q9HD26 | purified CAL PDZ, TMR-peptide fluorescence polarization, 1 h | inhibition, % at 24.9 µM | 300,000 compounds, 0.92% hits | AID 602252;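 active = mean inhibition of at least 30% with at least half of replicates also reaching 30%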;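 note: 0% = DMSO neutral control and 100% = excess unlabeled competitor peptide PRC23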
dFosB act-1 = activators of mouse delta FosB homodimer | 340,000 compounds, 0.99% hits | P13346 | AID 493131 | purified delta FosB, TAMRA-CDK5 oligo fluorescence polarization; percent of positive-control signal above neutral wells | activation, % at 25 µM;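 active = mean activation above about 17%, with every replicate also reaching it, limit read from the data, passing the limit was not always enough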
Target sequence (P13346 whole entry, looked up): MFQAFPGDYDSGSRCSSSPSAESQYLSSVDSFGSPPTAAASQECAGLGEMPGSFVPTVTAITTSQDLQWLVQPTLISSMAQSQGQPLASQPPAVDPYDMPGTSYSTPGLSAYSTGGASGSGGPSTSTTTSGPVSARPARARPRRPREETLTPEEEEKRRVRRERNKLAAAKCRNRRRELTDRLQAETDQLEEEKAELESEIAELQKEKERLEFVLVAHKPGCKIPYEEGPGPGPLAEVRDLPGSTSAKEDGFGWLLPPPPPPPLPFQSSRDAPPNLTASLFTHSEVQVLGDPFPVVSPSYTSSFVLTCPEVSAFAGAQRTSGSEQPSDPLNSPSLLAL
S100A4 inh HTS = blocks human S100A4 binding to myosin IIA peptide; inhibition, % at 10.7 µM; AID 652163; S100A4/TAMRA-MyoIIA peptide fluorescence polarization; 360,000 compounds, 0.14% hits; P26447;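 active = mean inhibition of at least 70% across replicates, with every replicate also reaching that level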
Target sequence (P26447 whole entry, looked up): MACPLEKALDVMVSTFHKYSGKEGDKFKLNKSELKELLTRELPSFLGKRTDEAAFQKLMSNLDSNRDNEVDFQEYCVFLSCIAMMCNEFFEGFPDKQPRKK
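System – human S100A4 monomer protein, biochemical binding assay · Buffer or medium – Calcium-containing HEPES buffer, pH 7.2 · Timing – 5 min between mix addition and reading · Also added – TAMRA-labelled myosin IIA heavy-chain peptide probe, 5 nM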
CAL PDZ FP-2 = human CAL PDZ-peptide interaction inhibition | Q9HD26 | purified CAL PDZ, TMR-peptide fluorescence polarization, 1 h | inhibition, % at 20 µM | 330,000 compounds, 0.02% hits;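 active = highest replicate inhibition of at least 40%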;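 note: plate controls were DMSO neutral control wells for no effect and unlabeled competitor peptide control wells for full effect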
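Read-out basis: mP drop reported as inhibition | Assay system: Tagged CAL PDZ protein CerCALP, purified | Benchmarks: Unlabelled peptide for full inhibition, DMSO wells as neutral | Schedule: 1 h incubation at room temperature before polarization reading | Buffer or medium: Sodium phosphate/NaCl buffer pH 7.4 with TCEP, IgG, Thesit | Doses: Single point, 20 µM | Measured by: Fluorescence polarization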
Statin myotox sup = suppression of simvastatin myotoxicity. C2C12 myotubes + simvastatin, ATP luminescence, 48 h; scaled: DMSO 0, geranylgeraniol control 100. rescue of ATP level, % at 7.49 µM. 330,000 compounds, 0.78% hits;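 active = mean ATP rescue above about 67%, or every replicate alone reaching that limit, limit read from the data, passing the limit was not always enough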;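 note: myotubes were challenged with 10 µM simvastatin during compound exposure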
dFosB act-2 = activators of mouse delta FosB homodimer DNA binding; shares compounds with dFosB act-1; purified delta FosB, TAMRA-CDK5 oligo fluorescence polarization; normalised: neutral wells 0, positive control 100; activation, % at 24.9 µM; 2,400 tested, under 10 active; AID 588690;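 active = highest replicate activation at or above 34% and every replicate reaching that threshold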;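 note: higher polarization means more probe DNA bound by delta FosB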
The depositor's hits bear a star; ? = inconclusive; · = no result shown.

SMILES	CDK5 inh	CAL PDZ FP-1	dFosB act-1	S100A4 inh HTS	CAL PDZ FP-2	Statin myotox sup	dFosB act-2
C[C@H]1CN([C@@H](C)CO)C(=O)Cc2cc(NC(=O)Nc3ccc4c(c3)OCO4)ccc2O[C@H]1CN(C)Cc1ccc2c(c1)OCO2	·	·	·	-5.3	·	-41.4	·
O=C(N/N=C/c1ccc(OC(=O)c2ccc(Br)cc2)cc1)c1ccncc1	1.3	·	90.1*	-2.6	-1.2	4.0	6.2
CN1CCN(C(=O)/C=C/c2cn(-c3ccccc3)nc2-c2ccc3c(c2)OCCO3)CC1	-0.6	-6.3	-16.3	1.1	-3.8	3.7	·
COc1cc(-c2nc3ccc4ccccc4c3c3c2CCC3)cc(OC)c1O	-1.6	4.4	-14.6	·	-0.5	·	·
C[C@@H]1CN([C@H](C)CO)C(=O)c2cccc(NC(=O)c3nc4ccccc4s3)c2O[C@H]1CN(C)S(=O)(=O)c1cn(C)cn1	·	·	·	-2.5	·	-20.7	·
O=C(NCCNC(=O)c1cc(OCC(F)(F)F)ccc1OCC(F)(F)F)Nc1ccc(OC(F)(F)F)cc1	-0.5	0.7	38.1*	·	-0.3	·	-4.1
C[C@@H]1CN([C@H](C)CO)C(=O)CCCn2cc(nn2)CO[C@H]1CN(C)C(=O)CCC(F)(F)F	·	·	·	0.3	·	8.9	·
Cc1ccc(C(=O)OCC(=O)Nc2cccc(Cl)c2C)c(O)c1	1.1	-2.8	20.1*	0.4	-2.7	-6.5	0.2
COc1ccc(-c2nnn(CC(=O)NCc3cccs3)n2)cc1OC	0.4	1.6	29.6*	·	-1.2	17.0	-1.5
COc1cc(OC)cc(C(=O)Nc2ccccc2-c2nnn(CC(=O)Nc3cc(C)on3)n2)c1	-2.8	-2.1	95.0*	-4.2	-1.0	-5.5	5.0
COC(=O)c1ccc2c(=O)n(Cc3ccc(C(=O)NCCCN4CCOCC4)cc3)c(=S)[nH]c2c1	2.7	5.7	29.1*	0.5	-1.3	-43.1	5.4
Cc1ccc(S(=O)(=O)N2CCN(C(=O)N3CCCC3)CC2)cc1	0.8	0.9	0.2	-5.3	-3.1	5.1	·
COc1ccc(N(CC(=O)NC2CCCCCC2)S(=O)(=O)c2ccc(C)cc2)cc1OC	-2.1	-3.3	26.8*	-1.8	-1.2	9.0	-0.9
Cc1cc(C)cc(N(CC(=O)NC(C)(C)C)C(=O)CCC(=O)Nc2nccs2)c1	-2.4	-5.8	-6.1	-2.4	1.2	-0.5	·
COc1ccc(-c2csc(NC(=O)C3CCN(c4ncnc5sc(C)c(C)c45)CC3)n2)cc1OC	-1.1	-21.3	25.9*	-1.1	-1.7	-35.4	-1.9
COc1ccc(C(=O)Nc2ccccc2-c2nnn(CC(=O)Nc3ccc4c(c3)OCCO4)n2)cc1	1.5	-12.3	33.3*	·	-0.5	-35.3	2.4
CCCCOc1ccc(C(=O)O)cc1	0.2	1.5	3.9	·	·	·	·
COc1ccc(/C=C(\C#N)C(=O)OCC(=O)NCc2ccccc2OC)cc1	1.4	-1.0	30.5*	16.7	-1.1	·	3.6
CC1=C(C(=O)c2ccccc2)C(c2cccc([N+](=O)[O-])c2)NC(=S)N1 (stereo not given)	-1.2	5.8	3.1	-2.6	0.5	·	·
COc1cc2c(c(OC)c1OC)-c1ccc(SC)c(=O)cc1C(NC(=O)C(F)(F)F)CC2 (stereo not given)	-0.2	-1.9	-4.8	-0.6	0.6	·	·
O=C(CCn1c(=S)[nH]c2cc3c(cc2c1=O)OCO3)NCc1cccc(Cl)c1	0.1	16.5	21.0*	-5.2	-0.3	5.3	-1.4
O=C(NCc1ccccc1Cl)c1ccc(NC2=NC3CS(=O)(=O)CC3S2)cc1 (stereo not given)	-0.4	·	29.2*	4.6	0.1	2.9	3.7
O=C(Cn1cnc2ccccc2c1=O)Nc1nc2ccccc2s1	0.0	-0.1	?	-7.4	0.1	·	·
Cn1cc(/C=C(\C#N)C(=O)Nc2cccc([N+](=O)[O-])c2)c2ccccc21	0.4	·	45.1*	12.3	0.0	-17.0	3.6
O=C(CNCC1CCCO1)Nc1ccc([N+](=O)[O-])cc1C(=O)Nc1ccccc1F (stereo not given)	1.1	1.7	-0.1	-4.9	0.8	9.1	·
SMILES	CDK5 inh	CAL PDZ FP-1	dFosB act-1	S100A4 inh HTS	CAL PDZ FP-2	Statin myotox sup	dFosB act-2
O=C(NCCN1CCOCC1)c1cc2ccccc2o1	1.0	-2.9	-6.4	·	-1.6	5.3	·
O=C(CCCN1C(=O)/C(=C\c2cccs2)SC1=S)Nc1ccc(O)cc1	-0.2	·	-0.4	1.3	0.1	8.4	·
CCC(=O)c1ccc(N2CCN(C(=O)c3cccs3)CC2)c(F)c1	0.4	5.9	0.1	-3.4	-0.7	-0.2	·
NC(=O)C1CCN(C(=O)c2ccccc2CCc2ccccc2)CC1	0.5	·	-1.9	1.1	0.6	1.6	·
COc1ccc2oc(C(=O)OCC(=O)NCCc3ccc(S(N)(=O)=O)cc3)c(C)c2c1	-1.5	-1.4	25.7*	-3.1	-0.4	-2.6	5.1
COc1ccc(Br)cc1/C=C/C(=O)OCC(=O)NCCc1ccc(S(N)(=O)=O)cc1	-0.9	-7.7	21.8*	3.6	-1.6	3.9	3.9
COc1cc(-n2c(=O)c3ccccc3n(Cc3cccc(C)c3)c2=O)cc(OC)c1OC	0.4	0.2	53.2*	0.5	1.0	3.6	4.5
Cc1cc(N2CCN(C)CC2)nc2ccc(NC(=S)N3CCN(c4cccc(Cl)c4)CC3)cc12	1.1	-2.6	51.1*	3.3	-0.7	·	5.4
COc1ccccc1NC(=O)CN1CCC(c2nc3ccccc3[nH]2)CC1	-0.7	·	1.8	1.8	-1.1	-10.2	·
O=C(Cc1csc(Nc2nc(=S)[nH]c3ccccc23)n1)NCc1ccc(Cl)cc1	-1.8	·	-1.3	0.1	-2.8	-0.9	·
CCN1CCN(c2cc(C)c3cc(NC(=S)NCCN(C)C)ccc3n2)CC1	-6.3	-0.9	20.0*	-19.7	3.1	-1.1	6.5
OC(CNCCc1ccccc1)COc1ccc(OCC(O)CNCCc2ccccc2)cc1 (stereo not given)	0.5	-2.6	19.2*	-8.7	0.2	·	-3.8
Cc1ccc2c(c1)C1NC(=S)NC(C)(O2)C1C(=O)Nc1ccc(Cl)cc1 (stereo not given)	2.1	·	39.5*	·	-1.3	8.8	0.4
Cc1ccc(S(=O)(=O)/N=C/c2cc(Br)ccc2O)cc1	0.3	7.5	0.2	-6.2	-1.5	8.7	·
O=C(C[C@H]1CC[C@@H](NS(=O)(=O)c2ccc(F)cc2)[C@H](CO)O1)NC1CCC1	·	·	·	7.3	·	-1.1	·
Cc1ccc(SCC(=O)Nc2ccc3c(c2)C(=O)NC3=O)cc1	-0.7	-10.0	2.0	4.2	-0.8	·	·
COc1ccc2nc(NC(=O)c3ccc4ncsc4c3)sc2c1	0.2	·	21.6*	·	-1.6	-65.6	4.8
